The values below come from ChEMBL document CHEMBL1123704, “Synthesis of D-oxa tricyclic partial ergolines as dopamine agonists” (1987).

Common to all, as to assay type: functional
Assay [1] relates to Rattus norvegicus. The assay is described as follows: Ability to induce contralateral rotational behavior in unilateral 6-hydroxydopamine nigrostriatal-lesioned rats and no. of turns was determined after 15 minutes of start at intraperitoneal dosage of 1.0 mg/kg. The procedure, abridged: (§1)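 Rats given unilateral 6-hydroxydopamine nigrostriatal lesions, then test compound ip. Contralateral rotation was scored as percent of rats turning and as turns in the first 15 min after turning began. Groups of 6–10 rats.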

The subject of assay [2] is Rattus norvegicus. The assay is described as follows: Ability to lower the serum prolactin levels in comparison with that of pergolide was determined for the control rats at ip dose of 0.5 mg/kg. The following applies: route intraperitoneal. The procedure, abridged:
(§2)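 Reserpinized male rats, test compound ip. Serum prolactin (ng/mL) was measured in control and treated groups, and the treated value was expressed as percent change from control. Means ± standard error for 10 rats, with significance versus control prolactin given as p.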

In assay [3] the test system is Rattus norvegicus. The assay is described as follows: Ability to induce contralateral rotational behavior in unilateral 6-hydroxydopamine nigrostriatal-lesioned rats and percent of rats turning was determined at intraperitoneal dosage of 0.1 mg/kg. The procedure, abridged:
as §1

Assay [4] relates to Rattus norvegicus. The assay can be described thus: Ability to lower the serum prolactin levels in comparison with that of pergolide expressed as percent inhibition change at ip dose of 0.5 mg/kg. The following applies: route intraperitoneal. A digest of the protocol: as §2
Assay [5] concerns Rattus norvegicus. The assay is described as follows: Ability to lower the serum prolactin levels in comparison with that of pergolide was determined for the control rats at ip dose of 0.01 mg/kg. To be noted: route intraperitoneal. A digest of the protocol: as §2
The subject of assay [6] is Rattus norvegicus. The assay can be described thus: Ability to lower the serum prolactin levels in comparison with that of pergolide expressed as percent inhibition change at ip dose of 0.05 mg/kg. To be noted: route intraperitoneal. The procedure, abridged:
as §2

The subject of assay [7] is Rattus norvegicus. The assay can be described thus: Ability to lower the serum prolactin levels in comparison with that of pergolide was determined for the control rats at ip dose of 0.05 mg/kg. To be noted: route intraperitoneal. A digest of the protocol: as §2
The subject of assay [8] is Rattus norvegicus. The assay is described as follows: Ability to induce contralateral rotational behavior in unilateral 6-hydroxydopamine nigrostriatal-lesioned rats and no. of turns was determined after 15 minutes of start at intraperitoneal dosage of 0.1 mg/kg. The procedure, abridged: as §1
In assay [9] the test system is Rattus norvegicus. The assay is described as follows: Ability to lower the serum prolactin levels in comparison with that of pergolide was determined for the drug-treated rats at ip dose of 0.01 mg/kg. The following applies: route intraperitoneal. A digest of the protocol: as §2
The subject of assay [10] is Rattus norvegicus. The assay is described as follows: Ability to lower the serum prolactin levels in comparison with that of pergolide expressed as percent inhibition change at ip dose of 0.1 mg/kg. The following applies: route intraperitoneal. A digest of the protocol: as §2
Assay [11] relates to Rattus norvegicus. The assay is described as follows: Ability to lower the serum prolactin levels in comparison with that of pergolide was determined for the drug-treated rats at ip dose of 0.1 mg/kg. To be noted: route intraperitoneal. A digest of the protocol:
as §2

Assay [12] has as its system Rattus norvegicus. The assay can be described thus: Ability to lower the serum prolactin levels in comparison with that of pergolide was determined for the drug-treated rats at ip dose of 0.5 mg/kg. The following applies: route intraperitoneal. A digest of the protocol:
as §2

Assay [13] concerns Rattus norvegicus. The assay can be described thus: Ability to induce contralateral rotational behavior in unilateral 6-hydroxydopamine nigrostriatal-lesioned rats and percent of rats turning was determined at intraperitoneal dosage of 1.0 mg/kg. The procedure, abridged: as §1
Assay [14] relates to Rattus norvegicus. The assay can be described thus: Ability to lower the serum prolactin levels in comparison with that of pergolide was determined for the control rats at ip dose of 0.1 mg/kg. The following applies: route intraperitoneal. A digest of the protocol: as §2
For assay [15], the system named is Rattus norvegicus. The assay can be described thus: Ability to lower the serum prolactin levels in comparison with that of pergolide expressed as percent inhibition change at ip dose of 0.01 mg/kg. The following applies: route intraperitoneal. A digest of the protocol: as §2
For assay [16], the system named is Rattus norvegicus. The assay can be described thus: Ability to lower the serum prolactin levels in comparison with that of pergolide was determined for the drug-treated rats at ip dose of 0.05 mg/kg. The following applies: route intraperitoneal. A digest of the protocol:
as §2

Assay [17] concerns Rattus norvegicus. The assay can be described thus: Ability to lower the serum prolactin levels in comparison with that of pergolide was determined for the control rats at ip dose of 0.005 mg/kg. The following applies: route intraperitoneal. A digest of the protocol:
as §2

Assay [18] has as its system Rattus norvegicus. The assay can be described thus: Ability to lower the serum prolactin levels in comparison with that of pergolide was determined for the drug-treated rats at ip dose of 0.005 mg/kg. To be noted: route intraperitoneal. A digest of the protocol: as §2
The subject of assay [19] is Rattus norvegicus. The assay can be described thus: Ability to lower the serum prolactin levels in comparison with that of pergolide expressed as percent inhibition change at ip dose of 0.005 mg/kg. To be noted: route intraperitoneal. A digest of the protocol: as §2
Assay [20] relates to Rattus norvegicus. The assay can be described thus: Ability to lower the serum prolactin levels in comparison with that of pergolide was determined for the drug-treated rats at ip dose of 5.0 mg/kg. The following applies: route intraperitoneal. A digest of the protocol:
as §2

Assay [21] deals with Rattus norvegicus. The assay is described as follows: Ability to lower the serum prolactin levels in comparison with that of pergolide expressed as percent inhibition change at ip dose of 5.0 mg/kg. The following applies: route intraperitoneal. A digest of the protocol: as §2

For `CCCN1CCO[C@@H]2Cc3n[nH]cc3C[C@H]21`, the results for the Turns in the assay on Rattus norvegicus [1] and in the assay on Rattus norvegicus [8] were 52 and 35, respectively. For the same compound, the Prolactin control with Rattus norvegicus [2] came out at 46.8 ng/mL; with Rattus norvegicus [5], 58 ng/mL; in the assay on Rattus norvegicus [7] it was 45.5 ng/mL; with Rattus norvegicus [14], 46.8 ng/mL. Further, the Rats turning in the assay with Rattus norvegicus [3] stood at 60%; with Rattus norvegicus [13] it was 100%. For the same compound, the Change in the assay with Rattus norvegicus [4] is given as -92%; in the assay on Rattus norvegicus [6], -41%; with Rattus norvegicus [10], -35%; in the assay on Rattus norvegicus [15] it was 7%. Moreover, the Prolactin treatment turned out to be 62 ng/mL in the assay with Rattus norvegicus [9], 30.2 ng/mL in the assay with Rattus norvegicus [11], 3.6 ng/mL in the assay on Rattus norvegicus [12] and 27 ng/mL in the assay on Rattus norvegicus [16].

The compound `CCCN1CCO[C@@H]2Cc3nc(N)ncc3C[C@H]21` returned a Turns in the assay with Rattus norvegicus [1] of 33. In addition, the Prolactin control was determined as 52 ng/mL in the assay with Rattus norvegicus [5], 45.4 ng/mL in the assay with Rattus norvegicus [7] and 40.6 ng/mL in the assay with Rattus norvegicus [17]. The figures for the Change with Rattus norvegicus [6], in the assay with Rattus norvegicus [19] and with Rattus norvegicus [15] were -70%, 1% and -31%, respectively. Besides, the Prolactin treatment stood at 33.7 ng/mL in the assay with Rattus norvegicus [9], 41.2 ng/mL with Rattus norvegicus [18] and 13.8 ng/mL in the assay on Rattus norvegicus [16]. In the assay with Rattus norvegicus [13], this compound gave a Rats turning of 80%.

In the assay with Rattus norvegicus [1], `CCCN1CCO[C@@H]2Cc3nc(N)sc3C[C@H]21` returned a Turns of 95. Also, the values for the Prolactin control with Rattus norvegicus [5] and in the assay with Rattus norvegicus [7] were 40.6 ng/mL and 41.5 ng/mL, respectively. Also, the Change was -51% in the assay on Rattus norvegicus [6] and -20% with Rattus norvegicus [15]. In addition, the figures for the Prolactin treatment in the assay on Rattus norvegicus [9] and in the assay on Rattus norvegicus [16] were 48.9 ng/mL and 20.2 ng/mL, respectively. This compound gave a Rats turning in the assay with Rattus norvegicus [13] of 80%.

As for `CCCN1C[C@H](CSC)C[C@@H]2c3cccc4[nH]cc(c34)C[C@H]21` [PERGOLIDE], the Turns in the assay on Rattus norvegicus [1] was determined as 93; in the assay with Rattus norvegicus [8], 81. The values for the Of rats turning with Rattus norvegicus [3] and with Rattus norvegicus [13] were 83% and 100%, respectively. The Change in the assay on Rattus norvegicus [6] is listed as -95%; in the assay with Rattus norvegicus [19] it was -91%. The Prolactin control in the assay with Rattus norvegicus [7] is 30.4 ng/mL; in the assay on Rattus norvegicus [17], 37.7 ng/mL. Besides, the Prolactin treatment worked out at 3.5 ng/mL with Rattus norvegicus [18] and 1.6 ng/mL in the assay on Rattus norvegicus [16].

Consider `CCCN1CCC[C@@H]2Cc3n[nH]cc3C[C@H]21` [QUINPIROLE], for which the Turns/1st is recorded as 85 in the assay with Rattus norvegicus [1] and 67 with Rattus norvegicus [8]. For the same compound, the Prolactin treatment came out at 2.7 ng/mL in the assay on Rattus norvegicus [20], 7.7 ng/mL in the assay with Rattus norvegicus [12] and 12.3 ng/mL in the assay with Rattus norvegicus [16]. The Of rats turning in the assay on Rattus norvegicus [3] was 75%; with Rattus norvegicus [13], 100%. Besides, the Change in the assay with Rattus norvegicus [21] was -91%; in the assay with Rattus norvegicus [4], -76%; with Rattus norvegicus [6], -61%.
